Calls of active or inactive are those of the source. No cut-off for these calls is given here.
Experiments:
[1] = (§1) Inhibition of IL-1beta-induced PGE2 production in human HCA-7 cells at 1 uM after 72 hrs by EIA; type: functional; conditions: HCA-7, 72 h
Outline: (§2)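 Screen of HCA-7 cells at 1 μM compound (DMSO) with 10 ng/ml IL-1β in serum-free medium for 72 h, after overnight DMEM/10% FBS culture and 18 h serum starvation. Supernatant PGE2 quantified by EIA, expressed as % reduction of PGE2 level ± SD, n = 3.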

[2] = target: T1, Prostaglandin G/H synthase 2 (Homo sapiens, UniProt P35354); assay: Inhibition of COX2 by fluorescence assay
T1 sequence (P35354 whole entry): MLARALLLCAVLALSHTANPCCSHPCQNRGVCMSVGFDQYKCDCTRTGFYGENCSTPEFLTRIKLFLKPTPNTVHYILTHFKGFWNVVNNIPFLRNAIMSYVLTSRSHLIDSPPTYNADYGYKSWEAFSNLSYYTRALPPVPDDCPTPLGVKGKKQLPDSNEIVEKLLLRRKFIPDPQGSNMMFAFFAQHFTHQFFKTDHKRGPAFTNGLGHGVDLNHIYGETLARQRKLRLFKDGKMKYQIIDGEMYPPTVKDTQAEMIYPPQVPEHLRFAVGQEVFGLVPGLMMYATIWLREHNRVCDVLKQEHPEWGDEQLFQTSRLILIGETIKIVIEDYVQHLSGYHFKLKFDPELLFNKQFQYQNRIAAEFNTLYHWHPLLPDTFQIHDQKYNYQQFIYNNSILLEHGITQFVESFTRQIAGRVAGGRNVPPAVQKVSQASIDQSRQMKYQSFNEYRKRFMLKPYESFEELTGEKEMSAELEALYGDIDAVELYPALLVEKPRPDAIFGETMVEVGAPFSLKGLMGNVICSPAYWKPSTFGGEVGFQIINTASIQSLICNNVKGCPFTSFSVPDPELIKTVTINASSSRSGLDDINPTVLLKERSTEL

[3] = target: T2, Prostaglandin G/H synthase 2 (Homo sapiens) (UniProt P35354); conditions: at 5 µM
T2 sequence (whole entry): T1 sequence (P35354 whole entry)

HCA-7 = assay: as §1; type: functional; outline: as §2
[4] = Inhibition of IL-1beta-induced PGE2 production in human HCA-7 cells after 72 hrs by EIA; type: functional, cell-based; conditions: HCA-7, 72 h
Outline: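 HCA-7 cells seeded and incubated overnight in DMEM/10% FBS, then serum-starved 18 h. Stimulated with 10 ng/ml IL-1β plus increasing compound concentrations (DMSO) in serum-free medium for 72 h. Supernatant PGE2 measured by EIA.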

[5] = Antitumor activity against human HCA-7 cells xenografted in mouse at 200 mg/kg for 5 days relative to control; type: functional
SW837 = assay: Antitumor activity against human SW837 cells xenografted in mouse at 200 mg/kg for 5 days relative to control; type: functional
A549 = assay: Antitumor activity against human A549 cells xenografted in mouse at 100 mg/kg for 10 days relative to control; type: functional

For `N#Cc1ccc(Nc2nc(-c3ccc(Cl)cc3)cs2)cc1`, the inhibition at 1 µM [1] was 23.1%.
In the case of `COc1ccc(Nc2nc(-c3ccc(OC)cc3)cs2)cc1`, the inhibition at 1 µM [1] is reported as 73.6%, the IC50 [2] is reported as 1370 nM and the inhibition [3] is reported as 66.8%.
`c1ccc(Oc2ccc(Nc3nc(-c4ccc(C5CCCCC5)cc4)cs3)cc2)cc1` gave an inhibition at 1 µM [1] of 41.6%.
In the case of `N#Cc1ccc(Nc2nc(-c3ccccc3)c(C(=O)c3ccccc3)s2)cc1`, the inhibition (HCA-7) is reported as “inactive”.
With `COc1cccc(-c2csc(Nc3ccc4c(c3)OCO4)n2)c1` the inhibition at 1 µM [1] was 94.4%, the IC50 [2] was 920 nM and the inhibition [3] was 86%.
With `COc1cccc(-c2csc(Nc3ccc(Oc4ccccc4)cc3)n2)c1` the inhibition at 1 µM [1] was 88.9%, the IC50 [2] was > 5000 nM and the EC50 [4] was 290 nM. The inhibition [3] was 40.3%.
For `COc1ccc(-c2csc(Nc3ccc4c(c3)OCO4)n2)cc1`, the inhibition at 1 µM [1] was 96.2%, the IC50 [2] was 910 nM and the inhibition [3] was 94.4%.
For `CC(=O)c1sc(Nc2ccc(Oc3ccccc3)cc2)nc1C`, the inhibition at 1 µM [1] was 87.9%, the IC50 [2] was > 5000 nM and the inhibition [3] was 28.9%.
`CN(c1ccc(O)cc1)c1nc(-c2ccc(Cl)cc2)cs1` showed an inhibition at 1 µM [1] of 85.8%, an IC50 [2] of 1080 nM and an inhibition [3] of 84.2%.
With `COc1ccccc1-c1csc(Nc2ccc(Oc3ccccc3)cc2)n1` the inhibition at 1 µM [1] was 82%, the IC50 [2] was > 5000 nM and the EC50 [4] was 180 nM. For the same molecule, the inhibition [3] was 38.9%.
For `CC(=O)c1sc(Nc2ccccc2)nc1C`, the inhibition at 1 µM [1] was 29.9%.
`c1ccc(-c2csc(Nc3ccc4c(c3)OCO4)n2)cc1` gave an inhibition at 1 µM [1] of 98.2%, an IC50 [2] of 410 nM and an inhibition [3] of 114%.
For `CC(=O)c1sc(Nc2ccc(C#N)cc2)nc1C`, the inhibition at 1 µM [1] was 22.4%.
For `CCc1sc(Nc2ccc(OC)cc2)nc1C`, the inhibition at 1 µM [1] was 94.4%, the IC50 [2] was > 5000 nM and the EC50 [4] was 320 nM. The inhibition [3] was 49.3%.
In the case of `Cc1nc(Nc2ccc(Oc3ccccc3)cc2)sc1C(C)O` (stereo not given), the inhibition at 1 µM [1] is reported as 80.4%, the IC50 [2] is reported as > 5000 nM and the EC50 [4] is reported as 90 nM.
`Clc1ccc(-c2csc(Nc3ccc4c(c3)OCO4)n2)cc1` showed an inhibition at 1 µM [1] of 94.2%, an IC50 [2] of 840 nM and an inhibition [3] of 68.8%.
Molecule `Clc1ccc(-c2csc(Nc3cccc4ccccc34)n2)cc1` has an inhibition at 1 µM [1] of 51.4%.
`COc1ccccc1-c1csc(Nc2ccc3c(c2)OCO3)n1` showed an inhibition at 1 µM [1] of 89%, an IC50 [2] of 930 nM and an inhibition [3] of 91.3%.
In the case of `Fc1ccc(-c2csc(Nc3ccc(Oc4ccccc4)cc3)n2)cc1`, the inhibition at 1 µM [1] is reported as 87.9%, the IC50 [2] is reported as > 5000 nM and the EC50 [4] is reported as 120 nM. It also gave an inhibition [3] of 43.4%.
For `Clc1ccc(-c2csc(Nc3ccccc3)n2)cc1`, the inhibition at 1 µM [1] was 51%.
In the case of `COc1ccc(Nc2nc(-c3ccc(C)cc3)cs2)cc1`, the inhibition at 1 µM [1] is reported as 37.3%.
`O=C(c1ccccc1)c1sc(Nc2ccc(Oc3ccccc3)cc2)nc1-c1ccccc1` gave an inhibition at 1 µM [1] of 42%.
`COc1ccc(Nc2nc(C)c(C(C)=O)s2)cc1` gave an inhibition at 1 µM [1] of 58.5%.
With `COc1ccc(Nc2nc(-c3ccc(Cl)cc3)c(C)s2)cc1` the inhibition at 1 µM [1] was 89.3%, the IC50 [2] was > 5000 nM and the inhibition [3] was 12%.
For `O=C(c1ccccc1)c1sc(Nc2ccc3c(c2)OCO3)nc1-c1ccccc1`, the inhibition (HCA-7) was “inactive”.
For `COc1ccc(Nc2nc(-c3ccc(C)c(C)c3)cs2)cc1`, the inhibition at 1 µM [1] was 73.9%, the IC50 [2] was 1200 nM and the inhibition [3] was 69.3%.
Molecule `Clc1ccccc1-c1csc(Nc2ccc3c(c2)OCO3)n1` has an inhibition at 1 µM [1] of 85.9%, an IC50 [2] of 910 nM and an inhibition [3] of 84.8%.
For `CC(=O)c1sc(Nc2ccc3c(c2)OCO3)nc1C`, the inhibition at 1 µM [1] was 25.3%.
With `Clc1ccc(-c2csc(Nc3ccc(Oc4ccccc4)cc3)n2)cc1` the inhibition at 1 µM [1] was 75.5%, the IC50 [2] was > 10000 nM and the EC50 [4] was 280 nM. The T/C [5] was 61%, the T/C (SW837) was 40% and the T/C (A549) was 38%. It also gave an inhibition [3] of 32.1%.
With `c1ccc(Oc2ccc(Nc3nc(-c4ccccc4)cs3)cc2)cc1` the inhibition at 1 µM [1] was 79.6%, the IC50 [2] was > 5000 nM and the EC50 [4] was 330 nM. It also gave an inhibition [3] of 31%.
`c1ccc(Oc2ccc(Nc3nc(-c4ccc5ccccc5c4)cs3)cc2)cc1` showed an inhibition at 1 µM [1] of 53.5%.
`COc1ccc(-c2csc(Nc3ccc(C)cc3)n2)cc1` showed an inhibition at 1 µM [1] of 91.5%, an IC50 [2] of 810 nM and an inhibition [3] of 73.1%.
With `COc1ccc(Nc2nc(-c3ccccc3)c(C(=O)c3ccccc3)s2)cc1` the inhibition (HCA-7) was “inactive”.
With `COc1cccc(Nc2nc(-c3ccc(Cl)cc3)cs2)c1` the inhibition at 1 µM [1] was 78.3%, the IC50 [2] was 1390 nM and the inhibition [3] was 55.1%.
With `CCc1sc(Nc2ccc(Oc3ccccc3)cc2)nc1C` the inhibition at 1 µM [1] was 87.1%, the IC50 [2] was > 5000 nM and the inhibition [3] was 41.3%.
For `COc1ccc(-c2csc(Nc3ccc(Oc4ccccc4)cc3)n2)cc1`, the inhibition at 1 µM [1] was 80.4%, the IC50 [2] was > 5000 nM and the EC50 [4] was 240 nM. It also gave an inhibition [3] of 40.8%.
